Assay results taken from ChEMBL document CHEMBL4145468, “Synthesis and biological evaluation of new steroidal pyridines as potential anti-prostate cancer agents” (Eur J Med Chem, 2018).

Key:
MGC-803 = experiment: Antiproliferative activity against human MGC803 cells after 72 hrs by MTT assay; assay type: functional, cell-based; conditions: MGC-803, 72 h
In short: (§1)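 Exponentially growing cells, 4×10^3/well, attached 24 h, then medium replaced with fresh medium holding graded compound concentrations for 72 h. MTT (5 mg/mL stock) added for 4 h, formazan dissolved in DMSO, absorbance at 570 nm; IC50 calculated from dose-response data.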

GES1 = experiment: Antiproliferative activity against human GES-1 cells after 72 hrs by MTT assay; assay type: cell-based; conditions: GES1, 72 h; in short: as §1
ECa-109 cell line = experiment: Antiproliferative activity against human EC109 cells after 72 hrs by MTT assay; assay type: functional, cell-based; conditions: ECa-109, 72 h; in short: as §1
PC-3 = experiment: Antiproliferative activity against human PC3 cells after 72 hrs by MTT assay; assay type: functional, cell-based; conditions: PC-3, 72 h; in short: as §1
LNCaP = experiment: Antiproliferative activity against human LNCAP cells after 72 hrs by MTT assay; assay type: functional, cell-based; in short: as §1

Row | Compound | IC50 (MGC-803) [µM] | IC50 (PC-3) [µM] | IC50 (LNCaP) [µM] | IC50 (GES1) [µM] | IC50 (ECa-109 cell line) [µM]
1 | CCOc1cc(-c2ccc(Br)cc2)cc([C@H]2CC[C@H]3[C@@H]4CC=C5C[C@@H](O)CC[C@]5(C)[C@H]4CC[C@]23C)n1 | > 32 | > 32 | – | > 32 | > 32
2 | CCOc1cc(-c2ccc(C)cc2)cc([C@H]2CC[C@H]3[C@@H]4CC=C5C[C@@H](O)CC[C@]5(C)[C@H]4CC[C@]23C)n1 | > 32 | > 32 | – | > 32 | > 32
3 | CCOc1cc(-c2ncccc2Br)cc([C@H]2CC[C@H]3[C@@H]4CC=C5C[C@@H](O)CC[C@]5(C)[C@H]4CC[C@]23C)n1 | 25.8 | 13.4 | – | > 32 | > 32
4 | CCOc1cc(-c2ccc(C#N)cc2)cc([C@H]2CC[C@H]3[C@@H]4CC=C5C[C@@H](O)CC[C@]5(C)[C@H]4CC[C@]23C)n1 | 23.7 | 24.6 | – | > 32 | > 32
5 | CCOc1cc(-c2ccc(S(C)(=O)=O)cc2)cc([C@H]2CC[C@H]3[C@@H]4CC=C5C[C@@H](O)CC[C@]5(C)[C@H]4CC[C@]23C)n1 | > 32 | > 32 | – | > 32 | 31.3
6 | CCOc1cc(-c2cccc(Br)c2)cc([C@H]2CC[C@H]3[C@@H]4CC=C5C[C@@H](O)CC[C@]5(C)[C@H]4CC[C@]23C)n1 | > 32 | 21.7 | – | > 32 | > 32
7 | CCOc1nc([C@H]2CC[C@H]3[C@@H]4CC=C5C[C@@H](O)CC[C@]5(C)[C@H]4CC[C@]23C)cc(-c2ccc(C)cc2)c1C#N | > 32 | > 32 | – | > 32 | > 32
8 | CCOc1nc([C@H]2CC[C@H]3[C@@H]4CC=C5C[C@@H](O)CC[C@]5(C)[C@H]4CC[C@]23C)cc(-c2ccc(S(C)(=O)=O)cc2)c1C#N | > 32 | > 32 | – | > 32 | > 32
9 | CCOc1cc(-c2ccc(F)cc2)cc([C@H]2CC[C@H]3[C@@H]4CC=C5C[C@@H](O)CC[C@]5(C)[C@H]4CC[C@]23C)n1 | > 32 | > 32 | – | > 32 | > 32
10 | CCOc1nc([C@H]2CC[C@H]3[C@@H]4CC=C5C[C@@H](O)CC[C@]5(C)[C@H]4CC[C@]23C)cc(-c2cccc(Br)c2)c1C#N | 28.5 | 9.42 | – | 21.9 | > 32
11 | CCOc1cc(-c2ccccc2)cc([C@H]2CC[C@H]3[C@@H]4CC=C5C[C@@H](O)CC[C@]5(C)[C@H]4CC[C@]23C)n1 | > 32 | 31.1 | – | > 32 | > 32
12 | CCOc1cc(-c2cccs2)cc([C@H]2CC[C@H]3[C@@H]4CC=C5C[C@@H](O)CC[C@]5(C)[C@H]4CC[C@]23C)n1 | > 32 | 15.3 | – | > 32 | 17.6
13 | CCOc1cc(-c2ccco2)cc([C@H]2CC[C@H]3[C@@H]4CC=C5C[C@@H](O)CC[C@]5(C)[C@H]4CC[C@]23C)n1 | 26.1 | 10.8 | – | > 32 | 26.2
14 | CCOc1cc(-c2cc(F)cc(F)c2)cc([C@H]2CC[C@H]3[C@@H]4CC=C5C[C@@H](O)CC[C@]5(C)[C@H]4CC[C@]23C)n1 | > 32 | 16.5 | – | > 32 | > 32
15 | CCOc1nc([C@H]2CC[C@H]3[C@@H]4CC=C5C[C@@H](O)CC[C@]5(C)[C@H]4CC[C@]23C)cc(-c2ccc(F)cc2)c1C#N | > 32 | > 32 | – | > 32 | > 32
16 | CCOc1nc([C@H]2CC[C@H]3[C@@H]4CC=C5C[C@@H](O)CC[C@]5(C)[C@H]4CC[C@]23C)cc(-c2ccc(Br)cc2)c1C#N | > 32 | 13.7 | – | > 32 | > 32
17 | CCOc1nc([C@H]2CC[C@H]3[C@@H]4CC=C5C[C@@H](O)CC[C@]5(C)[C@H]4CC[C@]23C)cc(-c2ccc(Cl)cc2)c1C#N | > 32 | 10.4 | – | > 32 | > 32
18 | CCOc1cc(-c2cccnc2)cc([C@H]2CC[C@H]3[C@@H]4CC=C5C[C@@H](OC(C)=O)CC[C@]5(C)[C@H]4CC[C@]23C)n1 | > 32 | 6.97 | 27.9 | > 32 | > 32

Continued, in another order:

Row | IC50 (MGC-803) [µM] | IC50 (PC-3) [µM] | IC50 (LNCaP) [µM] | Compound | IC50 (GES1) [µM] | IC50 (ECa-109 cell line) [µM]
19 | 7.72 | 5.94 | 3.29 | C[C@]12CC[C@H](O)CC1=CC[C@@H]1[C@@H]2CC[C@]2(C)C(c3cccnc3)=CC[C@@H]12 [ABIRATERONE] | 13.1 | > 32
20 | 19.2 | > 32 | – | CCOc1cc(-c2ccc(Cl)cc2)cc([C@H]2CC[C@H]3[C@@H]4CC=C5C[C@@H](O)CC[C@]5(C)[C@H]4CC[C@]23C)n1 | > 32 | > 32
21 | 22.3 | 12.2 | – | CCOc1nc([C@H]2CC[C@H]3[C@@H]4CC=C5C[C@@H](O)CC[C@]5(C)[C@H]4CC[C@]23C)cc(-c2ccsc2)c1C#N | 30.1 | 10.6
22 | 4.48 | 6.37 | – | CCOc1cc(-c2ccncc2)cc([C@H]2CC[C@H]3[C@@H]4CC=C5C[C@@H](O)CC[C@]5(C)[C@H]4CC[C@]23C)n1 | 15.7 | 16.6
23 | 12.3 | 6.99 | – | CCOc1nc([C@H]2CC[C@H]3[C@@H]4CC=C5C[C@@H](O)CC[C@]5(C)[C@H]4CC[C@]23C)cc(-c2cc(F)cc(F)c2)c1C#N | > 32 | 20
24 | 15.8 | 4.39 | – | CCOc1nc([C@H]2CC[C@H]3[C@@H]4CC=C5C[C@@H](O)CC[C@]5(C)[C@H]4CC[C@]23C)cc(-c2ccccc2)c1C#N | 7.8 | 13.3
25 | 14.7 | 5.84 | 5.18 | CCOc1nc([C@H]2CC[C@H]3[C@@H]4CC=C5C[C@@H](O)CC[C@]5(C)[C@H]4CC[C@]23C)cc(-c2cccnc2)c1C#N | > 32 | 2.84
26 | 23.6 | 6.98 | – | CCOc1nc([C@H]2CC[C@H]3[C@@H]4CC=C5C[C@@H](O)CC[C@]5(C)[C@H]4CC[C@]23C)cc(-c2cccs2)c1C#N | > 32 | 9.84
27 | 13.1 | 7.77 | – | CCOc1nc([C@H]2CC[C@H]3[C@@H]4CC=C5C[C@@H](O)CC[C@]5(C)[C@H]4CC[C@]23C)cc(-c2cccc([N+](=O)[O-])c2)c1C#N | > 32 | 27.6
